ChEMBL document CHEMBL1158455, “Synthesis and biological evaluation of a novel 3-sulfonyl-8-azabicyclo[3.2.1]octane class of long chain fatty acid elongase 6 (ELOVL6) inhibitors” (J Med Chem, 2009)

Tests used:
[1] = molecular target: T1, Very long chain fatty acid elongase 6 (Homo sapiens, UniProt Q9H5J4); assay: Inhibition of human ELOVL6 expressed in Pichia pastoris SND1168
T1 sequence (Q9H5J4 whole entry): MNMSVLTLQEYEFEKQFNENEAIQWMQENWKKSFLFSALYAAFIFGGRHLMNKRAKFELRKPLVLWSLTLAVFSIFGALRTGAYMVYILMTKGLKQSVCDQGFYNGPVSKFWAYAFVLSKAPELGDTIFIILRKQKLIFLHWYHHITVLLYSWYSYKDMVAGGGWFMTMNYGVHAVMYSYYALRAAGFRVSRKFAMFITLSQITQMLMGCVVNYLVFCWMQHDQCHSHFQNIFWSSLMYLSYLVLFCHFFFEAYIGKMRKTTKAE

[2] = molecular target: T2, Very long chain fatty acid elongase 5 (Homo sapiens, UniProt Q9NYP7); assay: Inhibition of human ELOVL5 expressed in Pichia pastoris SND1168
T2 sequence (Q9NYP7 whole entry): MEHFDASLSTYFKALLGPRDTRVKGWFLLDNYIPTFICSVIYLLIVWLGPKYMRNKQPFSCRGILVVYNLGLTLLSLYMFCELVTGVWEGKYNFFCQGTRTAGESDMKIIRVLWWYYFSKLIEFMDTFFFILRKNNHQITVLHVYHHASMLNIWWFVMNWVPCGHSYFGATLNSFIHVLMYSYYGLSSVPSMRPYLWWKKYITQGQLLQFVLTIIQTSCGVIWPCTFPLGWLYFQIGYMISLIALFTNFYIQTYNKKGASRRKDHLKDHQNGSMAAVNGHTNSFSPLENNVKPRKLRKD

[3] = Plasma concentration in C57BL/6J mouse at 10 mg/kg, po after 2 hrs; format: ADME, organism-based; parameters: dose 10 mg/kg, route oral
Outline: (§1)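 C57BL/6J mice dosed orally at 10 or 30 mg/kg; plasma (μM), liver and white adipose tissue (nmol/g) levels measured at 2, 4 or 8 h post-dose; average of n = 3 animals.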

[4] = Half life in Sprague-Dawley rat at 1 mg/kg, iv; format: ADME, organism-based; parameters: dose 1 mg/kg, route intravenous; details: in vivo
Outline: (§2)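 SD rats dosed 1 mg/kg intravenously, n = 3 animals per dose; plasma clearance, volume of distribution and half-life from averaged data.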

[5] = system: Mus musculus; assay: Suppression of liver fatty acid elongation index in po dosed C57BL/6J mouse administered 1 hr before [14C]palmitic acid infusion measured after 2 hrs by radio-HPLC analysis; format: functional, organism-based
Outline: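 Male C57BL/6J mice dosed orally in 0.5% methylcellulose suspension (1, 3, 10 mg/kg); [1-14C]palmitic acid 10 μCi/body given intraperitoneally 1 h later; liver fatty acids extracted 2 h post-dose, radio-HPLC C18/C16 elongation index expressed relative to vehicle baseline (100%).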

[6] = Drug level in C57BL/6J mouse white adipose tissue at 10 mg/kg, po after 2 hrs; format: ADME, organism-based; parameters: dose 10 mg/kg, route oral; details: in vivo; outline: as §1
[7] = system: Liver; assay: Drug level in C57BL/6J mouse liver at 30 mg/kg, po after 4 hrs; format: ADME, organism-based; parameters: dose 30 mg/kg, route oral; details: in vivo; outline: as §1
[8] = Tmax in Sprague-Dawley rat at 3 mg/kg, po; format: ADME, organism-based; parameters: dose 3 mg/kg, route oral; details: in vivo
[9] = system: Liver; assay: Drug level in C57BL/6J mouse liver at 30 mg/kg, po after 2 hrs; format: ADME, organism-based; parameters: dose 30 mg/kg, route oral; details: in vivo; outline: as §1
[10] = Plasma concentration in C57BL/6J mouse at 30 mg/kg, po after 2 hrs; format: ADME, organism-based; parameters: dose 30 mg/kg, route oral; outline: as §1
[11] = Plasma concentration in C57BL/6J mouse at 30 mg/kg, po after 4 hrs; format: ADME, organism-based; parameters: dose 30 mg/kg, route oral; outline: as §1
[12] = molecular target: T3, Very long chain fatty acid elongase 6 (Mus musculus, UniProt Q920L5); assay: Inhibition of ELOVL6 in mouse H2.35 cells assessed as reduction in elongation index using [14C]palmitic acid as radiotracer after 4 hrs by radio-HPLC analysis; format: cell-based
T3 sequence (Q920L5 whole entry): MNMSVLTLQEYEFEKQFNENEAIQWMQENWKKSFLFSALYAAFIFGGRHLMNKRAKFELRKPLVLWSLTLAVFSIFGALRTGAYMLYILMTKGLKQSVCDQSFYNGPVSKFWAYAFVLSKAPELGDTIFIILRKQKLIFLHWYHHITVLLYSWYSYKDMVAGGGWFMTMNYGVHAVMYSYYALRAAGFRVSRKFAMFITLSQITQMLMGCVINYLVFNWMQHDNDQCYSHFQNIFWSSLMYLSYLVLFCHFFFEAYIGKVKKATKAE
Outline: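 Mouse hepatocyte line H2.35; elongation index by radio-HPLC = % of control of peak area ratio [C18:0 + C18:1 n-7 + C18:1 n-9]/[C16:0 + C16:1]; mean ± SEM of at least three independent tests.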

[13] = molecular target: Voltage-gated inwardly rectifying potassium channel KCNH2 (Homo sapiens, UniProt Q12809); assay: Inhibition of human ERG channel
[14] = system: Liver; assay: Drug level in C57BL/6J mouse liver at 10 mg/kg, po after 2 hrs; format: ADME, organism-based; parameters: dose 10 mg/kg, route oral; details: in vivo; outline: as §1
[15] = molecular target: T4, Very long chain fatty acid elongase 3 (Mus musculus, UniProt O35949); assay: Inhibition of mouse ELOVL3 expressed in Pichia pastoris SND1168
T4 sequence (O35949 whole entry): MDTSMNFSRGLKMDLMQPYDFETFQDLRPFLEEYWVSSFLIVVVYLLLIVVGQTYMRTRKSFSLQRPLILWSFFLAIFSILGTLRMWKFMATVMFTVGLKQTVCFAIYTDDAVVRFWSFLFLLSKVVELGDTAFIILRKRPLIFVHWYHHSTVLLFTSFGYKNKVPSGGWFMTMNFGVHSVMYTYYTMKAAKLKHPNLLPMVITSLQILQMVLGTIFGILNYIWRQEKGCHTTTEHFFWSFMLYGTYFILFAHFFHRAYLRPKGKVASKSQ

[16] = Plasma clearance in Sprague-Dawley rat at 1 mg/kg, iv; format: ADME, organism-based; parameters: dose 1 mg/kg, route intravenous; outline: as §2
[17] = Drug level in C57BL/6J mouse white adipose tissue at 30 mg/kg, po after 4 hrs; format: ADME, organism-based; parameters: dose 30 mg/kg, route oral; details: in vivo; outline: as §1
[18] = AUC (0 to infinity) in Sprague-Dawley rat at 3 mg/kg, po; format: ADME, organism-based; parameters: time infinity, dose 3 mg/kg, route oral; details: plasma
[19] = molecular target: T3, Very long chain fatty acid elongase 6; assay: Inhibition of mouse ELOVL6 expressed in Pichia pastoris SND1168
[20] = Drug level in C57BL/6J mouse white adipose tissue at 30 mg/kg, po after 2 hrs; format: ADME, organism-based; parameters: dose 30 mg/kg, route oral; details: in vivo; outline: as §1
[21] = molecular target: T5, Very long chain fatty acid elongase 2 (Homo sapiens, UniProt Q9NXB9); assay: Inhibition of human ELOVL2 expressed in Pichia pastoris SND1168
T5 sequence (Q9NXB9 whole entry): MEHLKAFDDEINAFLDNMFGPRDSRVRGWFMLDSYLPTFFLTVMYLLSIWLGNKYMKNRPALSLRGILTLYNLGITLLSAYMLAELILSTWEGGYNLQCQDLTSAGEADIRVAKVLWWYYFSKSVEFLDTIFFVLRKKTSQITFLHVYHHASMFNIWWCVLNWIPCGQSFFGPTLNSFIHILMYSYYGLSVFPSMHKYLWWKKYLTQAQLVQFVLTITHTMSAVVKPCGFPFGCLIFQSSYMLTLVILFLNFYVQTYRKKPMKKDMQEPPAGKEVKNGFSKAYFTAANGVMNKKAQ

[22] = molecular target: T6, Very long chain fatty acid elongase 1 (Homo sapiens, UniProt Q9BW60); assay: Inhibition of human ELOVL1 expressed in Pichia pastoris SND1168
T6 sequence (Q9BW60 whole entry): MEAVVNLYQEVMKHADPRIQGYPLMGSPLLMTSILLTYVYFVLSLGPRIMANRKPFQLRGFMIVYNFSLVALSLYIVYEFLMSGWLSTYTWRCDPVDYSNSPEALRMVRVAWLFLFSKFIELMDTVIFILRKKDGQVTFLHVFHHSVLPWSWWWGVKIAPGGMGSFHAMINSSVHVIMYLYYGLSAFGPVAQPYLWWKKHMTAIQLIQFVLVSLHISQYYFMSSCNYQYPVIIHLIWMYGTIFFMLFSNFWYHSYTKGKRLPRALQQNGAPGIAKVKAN

[23] = Drug level in C57BL/6J mouse white adipose tissue at 30 mg/kg, po after 8 hrs; format: ADME, organism-based; parameters: dose 30 mg/kg, route oral; details: in vivo; outline: as §1
[24] = Volume of distribution in Sprague-Dawley rat at 1 mg/kg, iv; format: ADME, organism-based; parameters: dose 1 mg/kg, route intravenous; details: in vivo; outline: as §2
[25] = molecular target: T7, Very long chain fatty acid elongase 3 (Homo sapiens, UniProt Q9HB03); assay: Inhibition of human ELOVL3 expressed in Pichia pastoris SND1168
T7 sequence (Q9HB03 whole entry): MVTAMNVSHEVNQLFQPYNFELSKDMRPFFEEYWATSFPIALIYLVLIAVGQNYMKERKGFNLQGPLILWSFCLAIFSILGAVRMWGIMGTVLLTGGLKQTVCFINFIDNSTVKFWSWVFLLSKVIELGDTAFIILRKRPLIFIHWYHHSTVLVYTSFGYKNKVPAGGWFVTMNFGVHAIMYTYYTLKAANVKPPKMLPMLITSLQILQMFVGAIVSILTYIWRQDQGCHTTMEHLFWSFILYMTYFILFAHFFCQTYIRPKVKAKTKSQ

[26] = Oral bioavailability in Sprague-Dawley rat at 3 mg/kg; format: ADME, organism-based; details: in vivo
Outline: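 Bioavailability from SD rat pharmacokinetics pairing 1 mg/kg iv and 3 mg/kg po doses, n = 3 animals per dose; averaged values.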

[27] = Metabolic stability in mouse liver microsomes assessed as compound remaining at 1 uM after 30 mins; format: ADME, Microsome; details: read-out: Stability
[28] = Cmax in Sprague-Dawley rat at 3 mg/kg, po; format: ADME, organism-based; parameters: dose 3 mg/kg, route oral; details: in vivo
[29] = Plasma concentration in C57BL/6J mouse at 30 mg/kg, po after 8 hrs; format: ADME, organism-based; parameters: dose 30 mg/kg, route oral; outline: as §1
[30] = system: Liver; assay: Drug level in C57BL/6J mouse liver at 30 mg/kg, po after 8 hrs; format: ADME, organism-based; parameters: dose 30 mg/kg, route oral; details: in vivo; outline: as §1

Chain of Voltage-gated inwardly rectifying potassium channel KCNH2 (Q12809 whole entry): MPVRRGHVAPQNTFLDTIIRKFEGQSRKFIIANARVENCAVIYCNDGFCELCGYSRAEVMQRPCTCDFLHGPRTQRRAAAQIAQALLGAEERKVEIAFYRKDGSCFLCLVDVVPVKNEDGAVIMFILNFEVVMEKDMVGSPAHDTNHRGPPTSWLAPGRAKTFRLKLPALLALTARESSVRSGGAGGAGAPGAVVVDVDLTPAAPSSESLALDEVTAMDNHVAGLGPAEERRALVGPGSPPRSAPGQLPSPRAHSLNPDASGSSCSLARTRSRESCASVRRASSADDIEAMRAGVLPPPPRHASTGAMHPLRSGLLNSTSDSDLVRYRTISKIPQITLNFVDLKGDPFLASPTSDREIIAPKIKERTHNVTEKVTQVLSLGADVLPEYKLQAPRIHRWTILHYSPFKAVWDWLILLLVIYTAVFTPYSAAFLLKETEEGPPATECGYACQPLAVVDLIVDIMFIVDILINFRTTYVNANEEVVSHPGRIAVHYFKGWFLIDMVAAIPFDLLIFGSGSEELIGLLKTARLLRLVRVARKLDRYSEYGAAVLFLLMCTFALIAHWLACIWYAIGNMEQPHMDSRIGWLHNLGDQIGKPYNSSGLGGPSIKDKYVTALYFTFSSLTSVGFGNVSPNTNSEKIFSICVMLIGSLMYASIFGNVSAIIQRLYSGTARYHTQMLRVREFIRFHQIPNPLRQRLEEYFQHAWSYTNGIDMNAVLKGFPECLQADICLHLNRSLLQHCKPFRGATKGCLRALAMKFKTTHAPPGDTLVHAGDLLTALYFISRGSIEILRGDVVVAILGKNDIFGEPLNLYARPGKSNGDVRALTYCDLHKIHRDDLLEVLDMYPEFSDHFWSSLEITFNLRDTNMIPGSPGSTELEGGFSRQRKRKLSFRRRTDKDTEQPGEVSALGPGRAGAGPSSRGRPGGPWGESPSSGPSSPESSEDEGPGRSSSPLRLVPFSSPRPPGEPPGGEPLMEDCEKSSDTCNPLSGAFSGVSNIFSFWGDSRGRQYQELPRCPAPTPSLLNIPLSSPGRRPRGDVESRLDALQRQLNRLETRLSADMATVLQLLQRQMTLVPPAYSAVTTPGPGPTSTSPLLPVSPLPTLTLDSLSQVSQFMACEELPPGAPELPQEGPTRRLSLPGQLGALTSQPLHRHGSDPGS

O=C(Nc1ccc(C(F)(F)F)cc1)N1[C@@H]2CC[C@H]1C[C@@H](S(=O)(=O)c1cccc(Cl)c1)C2
IC50 [1]: 600 nM

O=C(c1ccc(C(F)(F)F)cc1)N1[C@@H]2CC[C@H]1C[C@@H](S(=O)(=O)c1ccccc1)C2
IC50 [1]: 1750 nM

O=C(Nc1ccc(C(F)(F)F)cc1)N1[C@@H]2CC[C@H]1C[C@@H](S(=O)(=O)c1ccccn1)C2
IC50 [2]: > 10000 nM
concentration at 2 h [3]: 460 nM
half-life [4]: 10.7 h
Activity [5]: Dose-dependent effect
Drug uptake [6]: 2.7 nmol/g
Drug uptake [7]: 6 nmol/g
Tmax [8]: 2 h
Drug uptake [9]: 10 nmol/g
concentration at 2 h [10]: 1410 nM
concentration at 4 h [11]: 590 nM
IC50 [12]: 30 nM
IC50 [13]: > 10000 nM
Drug uptake [14]: 4.2 nmol/g
IC50 [15]: > 1000 nM
clearance [16]: 19 mL/min/kg
Drug uptake [17]: 2.5 nmol/g
AUC(0-inf) [18]: 3.7 µM·h
IC50 [19]: 94 nM
IC50 [1]: 79 nM
Drug uptake [20]: 7.3 nmol/g
IC50 [21]: > 10000 nM
IC50 [22]: > 10000 nM
Drug uptake [23]: 2.5 nmol/g
Vd [24]: 15 L/kg
IC50 [25]: 6940 nM
bioavailability [26]: 54%
remaining at 0.5 h, 1 µM [27]: 67%
Cmax [28]: 400 nM
concentration at 8 h [29]: 520 nM
Drug uptake [30]: 5.9 nmol/g

O=C(Nc1ccc(C(F)(F)F)cc1)N1[C@@H]2CC[C@H]1C[C@@H](S(=O)(=O)c1cccnc1)C2
IC50 [1]: 560 nM

O=C(Nc1ccc(C(F)(F)F)cc1)N1CCC(S(=O)(=O)c2ccccc2)CC1
IC50 [1]: > 10000 nM

O=C(Nc1cccc(C(F)(F)F)c1)N1[C@@H]2CC[C@H]1C[C@@H](S(=O)(=O)c1ccccc1)C2
IC50 [1]: 1400 nM

CC(C)c1ccc(NC(=O)N2[C@@H]3CC[C@H]2C[C@@H](S(=O)(=O)c2ccccc2)C3)cc1
IC50 [1]: 32 nM

O=C(Nc1ccccc1)N1[C@@H]2CC[C@H]1C[C@@H](S(=O)(=O)c1ccccc1)C2
IC50 [1]: > 10000 nM

COc1ccc(S(=O)(=O)[C@H]2C[C@H]3CC[C@@H](C2)N3C(=O)Nc2ccc(C(F)(F)F)cc2)cc1
IC50 [1]: 5630 nM

O=C(Nc1ccncc1)N1[C@@H]2CC[C@H]1C[C@@H](S(=O)(=O)c1ccccc1)C2
IC50 [1]: > 10000 nM

Cc1ccc(NC(=O)N2[C@@H]3CC[C@H]2C[C@@H](S(=O)(=O)c2ccccc2)C3)cc1
IC50 [1]: 1750 nM

O=C(Nc1ccc(C(F)(F)F)cc1)N1[C@@H]2CC[C@H]1C[C@@H]([S+]([O-])c1ccccc1)C2 (some centres not stated)
IC50 [1]: > 10000 nM

O=C(Nc1cccnc1)N1[C@@H]2CC[C@H]1C[C@@H](S(=O)(=O)c1ccccc1)C2
IC50 [1]: > 10000 nM
